Hits are enriched below; roughly 1.5% of the tested compounds scored in any of these assays.
PPC-1+TRAIL kill: PPC-1 cancer cell killing with TRAIL present. hit rate 0.41% among 220,000. AID 1443. cell killing (% activity), % at 4 µM or 5 µM. PPC-1 cells + TRAIL, ATPLite viability luminescence;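 active = cell killing above 50% in the first pass at 4 µM, then a duplicate retest at 5 µM averaging 50% or more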
FLuc inhib CS: Photinus pyralis luciferase inhibition counter-screen; ATPLite firefly luciferase biochemical luminescence, 10 min; inhibition, % at 10 µM; hit rate 1.5% among 200,000;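 active = inhibition above about 50% when tested at 10 µM, limit read from the data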
Target sequence (P08659 whole entry, looked up): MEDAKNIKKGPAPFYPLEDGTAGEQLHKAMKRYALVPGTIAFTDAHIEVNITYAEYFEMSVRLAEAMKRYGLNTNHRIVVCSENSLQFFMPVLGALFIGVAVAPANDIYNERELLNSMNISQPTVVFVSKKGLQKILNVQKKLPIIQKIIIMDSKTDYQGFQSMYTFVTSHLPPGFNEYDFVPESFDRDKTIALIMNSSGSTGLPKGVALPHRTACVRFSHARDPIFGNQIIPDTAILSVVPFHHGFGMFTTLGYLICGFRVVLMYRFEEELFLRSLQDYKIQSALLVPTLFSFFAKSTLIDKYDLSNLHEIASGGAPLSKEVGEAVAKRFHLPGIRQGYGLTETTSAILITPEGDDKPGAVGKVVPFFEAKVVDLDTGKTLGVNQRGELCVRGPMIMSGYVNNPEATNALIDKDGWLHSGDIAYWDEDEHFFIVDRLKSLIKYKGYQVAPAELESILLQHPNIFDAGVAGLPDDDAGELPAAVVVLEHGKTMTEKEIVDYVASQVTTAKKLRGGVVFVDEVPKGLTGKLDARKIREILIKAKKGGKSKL
TRAIL sens C8: caspase-8 TRAIL sensitization; NB7+C8 cells + TRAIL, ATPlite viability luminescence; AID 624354; hit rate 1% among 360,000; inhibition (viability loss, TRAIL sensitization), % at 10 µM;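 active = compounds causing at least 50% loss of cell viability in the single-dose screen, relative to plate controls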
FLuc act counter: affects firefly luciferase, flagging false hits in luciferase stimulation screens | activation factor at 10 µM | P08659 | ATPlite luciferase biochemical, luminescence, 10 min; 0 = ATP-free wells, 1 = DMSO control | 200,000 tested, under 10 active;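 active = luciferase activation factor, scaled between plate controls, of at least 2 with compound at 10 µM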
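Assay system: Luciferase/luciferin reagent mix; Medium: PBS as buffer for the ATP substrate; Dosing: test compounds dosed from 2 mM stocks in 100% DMSO; Times: 10 min, room temperature; Signal: luminescence from luciferase reaction; Read-out: luciferase activation; Controls: No-ATP low control, compound-free enzyme-plus-ATP high control.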
Numbers stand for hits.

`O=C(Nc1cccnc1)c1cc(-c2ccc3c(c2)OCO3)on1` gave PPC-1+TRAIL kill inactive, FLuc inhib CS 68.2, TRAIL sens C8 inactive and FLuc act counter inactive.
`Cc1csc(SCC(=O)c2cc(C)n(Cc3cccs3)c2C)n1` gave PPC-1+TRAIL kill inactive, FLuc inhib CS 88.8, TRAIL sens C8 78.9 and FLuc act counter inactive.
O=C(C/C=N\OCc1ccc([N+](=O)[O-])cc1)Nc1ccc(Cl)cc1 was read as PPC-1+TRAIL kill inactive, FLuc inhib CS inactive, TRAIL sens C8 inactive and FLuc act counter inactive.
Screening Cc1cc(C(=O)CSc2n[nH]c(N)n2)c(C)n1-c1ccccc1 returned PPC-1+TRAIL kill inactive, FLuc inhib CS 59, TRAIL sens C8 inactive and FLuc act counter inactive.
`Cc1c(CCNC=O)cc(C)c2c3c(oc12)CCCC3` gave TRAIL sens C8 inactive.
Screening CCS(=O)(=O)c1ccc(N=Nc2ccc(O)c3ncccc23)c(OC)c1 returned PPC-1+TRAIL kill inactive, FLuc inhib CS inactive, TRAIL sens C8 70 and FLuc act counter inactive.
`Cc1ccc(-c2csc(NC(=O)CSc3nnc4c(n3)[nH]c3ccccc34)n2)cc1` gave PPC-1+TRAIL kill inactive, FLuc inhib CS inactive, TRAIL sens C8 51.5 and FLuc act counter inactive.
Screening Cc1nnc(NC(=O)c2nc(S(=O)(=O)Cc3ccccc3)ncc2Cl)s1 returned TRAIL sens C8 82.9.
`CCOC(CNC(=O)c1ccc2c(c1)ncn2-c1ccc(F)c(F)c1)OCC` gave PPC-1+TRAIL kill inactive, FLuc inhib CS inactive, TRAIL sens C8 inactive and FLuc act counter inactive.
`COc1cccc(C(=O)Nc2cc(S(=O)(=O)N3CCOCC3)ccc2N2CCOCC2)c1` gave TRAIL sens C8 inactive.
For COC(=O)c1cccc(N(C(=O)c2ccco2)C(C(=O)NC2CCCC2)c2ccc(N3CCOCC3)cc2)c1 (centres undefined) the results were TRAIL sens C8 inactive.
For COc1ccccc1C(=O)Nc1nc(-c2cccs2)c(NC(C)=O)s1 the results were PPC-1+TRAIL kill inactive, FLuc inhib CS 50.1, TRAIL sens C8 50.8 and FLuc act counter inactive.
CCc1nc(N)nc(N)c1-c1ccc(Cl)cc1 was read as PPC-1+TRAIL kill inactive, FLuc inhib CS inactive, TRAIL sens C8 81.3 and FLuc act counter inactive.
`CC(=O)c1cc2c(cc1F)C(C)(C)CCC2(C)C` gave TRAIL sens C8 inactive.
For COc1cccc(OC)c1C(=O)N1CCN(S(=O)(=O)c2ccccc2)CC1 the results were PPC-1+TRAIL kill inactive, FLuc inhib CS inactive, TRAIL sens C8 inactive and FLuc act counter inactive.
`CCOC(=O)CC1COCCN1Cc1cn[nH]c1-c1ccc2c(c1)OCO2` (centres undefined) gave PPC-1+TRAIL kill inactive, FLuc inhib CS inactive, TRAIL sens C8 inactive and FLuc act counter inactive.
O=c1c2[nH]c3ccccc3c2ncn1C1CCCCC1 was read as PPC-1+TRAIL kill inactive, FLuc inhib CS inactive, TRAIL sens C8 69 and FLuc act counter inactive.
`S=C(c1ccc(-c2cccc(Cl)c2)o1)N1CCCCC1` gave PPC-1+TRAIL kill inactive, FLuc inhib CS 54, TRAIL sens C8 inactive and FLuc act counter inactive.
Screening COc1ccc(-c2cc(C)nc3c(-c4ccccc4)cnn23)cc1 returned PPC-1+TRAIL kill inactive, FLuc inhib CS 51, TRAIL sens C8 inactive and FLuc act counter inactive.
`CC(C)(C)c1ccc(C(=O)Nc2cccc3c(=O)[nH][nH]c(=O)c23)cc1` gave PPC-1+TRAIL kill inactive, FLuc inhib CS 69.7, TRAIL sens C8 inactive and FLuc act counter inactive.
Screening Oc1[nH]c2ccccc2c1N=Nc1ccccc1 returned PPC-1+TRAIL kill inactive and TRAIL sens C8 inactive.
`COc1ccc(C2N=C(N)N=C(N)N2c2ccc(C)cc2)cc1` (centres undefined) gave PPC-1+TRAIL kill inactive, FLuc inhib CS inactive, TRAIL sens C8 inactive and FLuc act counter inactive.
Cc1ccc(S(=O)(=O)N2C[C@H]3[C@H]4C(=O)N(C5CCCCC5)C(=O)[C@H]4CC(=O)[C@H]3[C@@H]2c2ccccc2F)cc1 was read as TRAIL sens C8 inactive.
For CCc1ccc2nc3n[nH]c(N)c3cc2c1 the results were PPC-1+TRAIL kill inactive, FLuc inhib CS 70, TRAIL sens C8 inactive and FLuc act counter inactive.
For CCOc1cc(/C=N/Nc2ncnc(Cl)c2N)ccc1O the results were PPC-1+TRAIL kill inactive, FLuc inhib CS 65, TRAIL sens C8 inactive and FLuc act counter inactive.
For O=S(=O)(Nc1ccc2c(c1)oc1ccccc12)N1CCCC1 the results were PPC-1+TRAIL kill inactive, FLuc inhib CS inactive, TRAIL sens C8 inactive and FLuc act counter inactive.
Screening Clc1ccccc1/C=N/NC1=Nc2cccc3cccc1c23 returned PPC-1+TRAIL kill inactive, FLuc inhib CS inactive, TRAIL sens C8 inactive and FLuc act counter inactive.
O=C(NCc1ccc(F)cc1)C(c1ccccc1)c1ccccc1 was read as TRAIL sens C8 inactive.
COC(=O)c1c(NC(=O)c2ccc([N+](=O)[O-])o2)sc2c1CCN(C(C)C)C2 was read as TRAIL sens C8 53.4.
`Cc1cc(C)c2cc(C(=O)N(C)C3CCN(C)CC3)[nH]c2c1` gave PPC-1+TRAIL kill inactive and TRAIL sens C8 inactive.

Compound activity as filed in PubChem BioAssay.
